Test results from PMC2664401 (Pharmaceutical research, 2008).
Several values for one entry are separate records, joined by “and”; a condition that tells them apart may be missing. Equal entries are not always repeated. Entries after “also recorded” stand apart in the source; their conditions may differ.

Assays:
[1] = Hydrolysis in DPBS transport media; type: physicochemical; settings: pH 7.4
[2] = Stability in ocular tissue homogenates: iris-ciliary body; type: in vitro ADME; settings: rabbit, iris-ciliary body homogenate supernatant, pH 7.4
[3] = Stability in vitreous humor; type: in vitro ADME, rabbit; settings: for Apparent first order rate constant (k*): Vitreous Humor used as such, 37 °C, overall observed degradation; for half-life at 10 μg/mL: rabbit, vitreous humor (used as such)
[4] = Stability in ocular tissue homogenates: retina/choroid; type: in vitro ADME; settings: rabbit, retina/choroid homogenate supernatant, pH 7.4
[5] = target: T1, amino acid transporter B^0,+ (Oryctolagus cuniculus, UniProt G1T8K9); assay: Transcorneal transport mechanism studies; type: in vitro ADME, rabbit; settings: for Substrate of the corneal amino acid transporter B^0,+: concluded from rabbit corneal permeability with and without inhibitors
T1 sequence (G1T8K9 1-637): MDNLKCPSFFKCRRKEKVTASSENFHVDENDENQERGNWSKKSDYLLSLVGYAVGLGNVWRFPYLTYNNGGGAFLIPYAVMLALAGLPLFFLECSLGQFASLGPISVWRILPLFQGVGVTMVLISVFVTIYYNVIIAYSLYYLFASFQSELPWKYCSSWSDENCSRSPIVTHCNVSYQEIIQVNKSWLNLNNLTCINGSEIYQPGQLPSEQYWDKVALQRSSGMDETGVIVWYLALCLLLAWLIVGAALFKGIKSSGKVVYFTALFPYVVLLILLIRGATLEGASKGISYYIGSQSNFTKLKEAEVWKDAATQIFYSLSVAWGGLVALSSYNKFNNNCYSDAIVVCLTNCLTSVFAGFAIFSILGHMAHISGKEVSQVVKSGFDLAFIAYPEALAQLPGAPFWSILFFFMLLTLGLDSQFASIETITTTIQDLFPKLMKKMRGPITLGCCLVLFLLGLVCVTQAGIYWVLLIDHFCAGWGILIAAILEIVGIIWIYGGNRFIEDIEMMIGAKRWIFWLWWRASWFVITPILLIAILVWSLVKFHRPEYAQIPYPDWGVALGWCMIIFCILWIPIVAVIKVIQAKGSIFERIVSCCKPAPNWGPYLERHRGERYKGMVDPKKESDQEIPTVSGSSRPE

[6] = Aqueous solubility, shake flask method in water; type: physicochemical; settings: for solubility at 24 h: water, 25 °C, thermodynamic from solid
How it was run: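 Excess solid test compound was added to 0.5 mL water pre-equilibrated at 25 °C and shaken in a water bath at 25 ± 0.5 °C and 75 rpm for 24 h. Aliquots were centrifuged, and the supernatant was filtered and assayed for drug content. Analysis was by HPLC on a C18 column with 15 mM phosphate (pH 2.5)/1% acetonitrile and fluorescence detection (ex 270, em 380). Runs were in duplicate.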

[7] = Stability in ocular tissue homogenates: cornea; type: in vitro ADME; settings: rabbit, corneal homogenate supernatant, pH 7.4
Solution = type: physicochemical
B^o,+ = settings: a substrate of B^o,+; cited from earlier work
[8] = system: amino acid transporter B^0,+; settings: xenopus laevis oocytes; cited from earlier work
[9] = cited from earlier work

half-life at 10 μg/mL [2] [h]	Apparent first order rate constant (k*) [3]	half-life at 10 μg/mL [3] [h]	half-life at 10 μg/mL [4] [h]	Substrate of the corneal amino acid transporter B^0,+ [5]	solubility at 24 h [6]	half-life at 10 μg/mL [7] [h]	SMILES	other results
2.32 ± 0.168	5 ± 0.5 ×10^3, min^−1	2.34 ± 0.252	20 ± 1.47	not a substrate	3850 µg/mL and 10200 µM	3.73 ± 0.21	Cl.Nc1nc2c(ncn2COCCOC(=O)[C@H](N)CC(=O)O)c(=O)[nH]1 [D-Asp-ACV, (R)-3-amino-4-(2-((2-amino-6-oxo-1H-purin-9(6H)-yl)methoxy)ethoxy)-4-oxobutanoic acid-HCl]	half-life ([1]; DPBS): 5.6 ± 0.2 h; Solubility, fold higher than that of ACV ([6]; relative to ACV): about 2 fold
2.23 ± 0.085	4.2 ± 0.1 ×10^3, min^−1	2.76 ± 0.065	0.86 ± 0.0267	is a substrate	3840 µg/mL and 10200 µM	4.83 ± 0.203	Cl.Nc1nc2c(ncn2COCCOC(=O)[C@@H](N)CC(=O)O)c(=O)[nH]1 [L-Asp-ACV, (S)-3-amino-4-(2-((2-amino-6-oxo-1H-purin-9(6H)-yl)methoxy)ethoxy)-4-oxobutanoic acid-HCl]	half-life ([1]; buffer): 5.1 ± 0.1 h; half-life at 50 μg/mL (Solution; borate buffer, pH 9): 5.6 ± 0.2 h; half-life at 50 μg/mL (Solution; hydrochloride buffer, pH 1.2): 627 ± 31 h; half-life at 50 μg/mL (Solution; phosphate buffer, pH 7): 32 ± 0.4 h; half-life at 50 μg/mL (Solution; phthalate buffer, pH 3): 371 ± 16 h; half-life at 50 μg/mL (Solution; phthalate buffer, pH 5): 262 ± 4 h; Effect of glutamic acid on transcorneal transport ([5]; L-Glutamic acid 1 mM, pH 5): not inhibited; also recorded: failed to inhibit; Transcorneal permeability in the presence of BCH ([5]; male, New Zealand albino, rabbit, 3 h): 2.66±0.21 × 10^−6 cm.s^−1
–	–	–	–	–	–	–	Nc1nc2c(ncn2COCCOC(=O)C(N)Cc2ccccc2)c(=O)[nH]1 (stereo not shown) [phenylalanine-ACV]	Transport of [^3H]-L-Arginine in the presence of prodrug (B^o,+): decreased transport
–	–	–	–	–	–	–	Nc1nc2c(ncn2COCCOC(=O)C[C@H](N)C(=O)O)c(=O)[nH]1 [acyclovir-L-aspartate β-ester]	Transport by the amino acid transporter B^0,+ [8]: is transported
–	–	–	–	–	1200 µg/mL and 5300 µM	–	Nc1nc2c(ncn2COCCO)c(=O)[nH]1 [ACV, acyclovir, reference compound]	saturation solubility in water [9]: 1200 µg/mL
